# Measurements from ChEMBL document CHEMBL1129958, “Synthesis and antiviral activity of certain 5'-modified analogs of 2,5,6-trichloro-1-(beta-D-ribofuranosyl)benzimidazole” (J Med Chem, 1997).
# Tested on: Human betaherpesvirus 5
# Test: Antiviral activity was determined against AD169 strain of HCMV by Plaque and yield reduction test
# Type: functional, organism-based
# Conditions: not given
# How it was run: (§1)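 HFF monolayers in 24-well dishes infected with about 100 PFU HCMV/cm2 of cell sheet. After adsorption, compound in growth medium added to duplicate wells at four to eight concentrations. Incubated 7 days at 37 °C, fixed and stained with crystal violet, microscopic plaques counted. Percent plaque reduction against no-drug wells regressed on log concentration to give IC50.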
row,Compound,IC50
1,O[C@@H]1[C@@H](CI)OC(n2c(Cl)nc3cc(Cl)c(Cl)cc32)[C@@H]1O (some centres undefined),2.9 µM

# Tested on: Human betaherpesvirus 5
# Test: In vitro antiviral activity against HCMV (Towne strain) in HFF (human fibroblast) cells.
# Type: functional, organism-based
# Conditions: Human betaherpesvirus 5, HFF
# How it was run: as §1
row,Compound,IC50
1,CC(=O)OC1C(CI)OC(n2c(Cl)nc3cc(Cl)c(Cl)cc32)C1OC(C)=O (centres undefined),2.7 µM
2,CC1(C)OC2C(CN=[N+]=[N-])OC(n3c(Cl)nc4cc(Cl)c(Cl)cc43)C2O1 (centres undefined),11 µM
3,CC(=O)OC1C(CN=[N+]=[N-])OC(n2c(Cl)nc3cc(Cl)c(Cl)cc32)C1OC(C)=O (centres undefined),1.5 µM
4,CCOC[C@H]1O[C@@H](n2c(Cl)nc3cc(Cl)c(Cl)cc32)[C@H](OC(C)=O)[C@@H]1OC(C)=O,4.3 µM
5,CCCCOC[C@H]1O[C@@H](n2c(Cl)nc3cc(Cl)c(Cl)cc32)[C@H](OC(C)=O)[C@@H]1OC(C)=O,21 µM
6,COC[C@H]1O[C@@H](n2c(Cl)nc3cc(Cl)c(Cl)cc32)[C@H](OC(C)=O)[C@@H]1OC(C)=O,2.8 µM
7,CC(=O)OC1C(CF)OC(n2c(Cl)nc3cc(Cl)c(Cl)cc32)C1OC(C)=O (centres undefined),0.6 µM
8,CC1(C)OC2C(CCl)OC(n3c(Cl)nc4cc(Cl)c(Cl)cc43)C2O1 (centres undefined),14 µM
9,CC(=O)OC1C(CBr)OC(n2c(Cl)nc3cc(Cl)c(Cl)cc32)C1OC(C)=O (centres undefined),2.7 µM
10,CSCC1OC(n2c(Cl)nc3cc(Cl)c(Cl)cc32)C(OC(C)=O)C1OC(C)=O (centres undefined),4.8 µM
11,O[C@@H]1[C@@H](CI)OC(n2c(Cl)nc3cc(Cl)c(Cl)cc32)[C@@H]1O (some centres undefined),3.2 µM

# Tested on: Human betaherpesvirus 5
# Test: In vitro reduction in yield of Towne strain of HCMV in HFF (human fibroblast) cells.
# Type: functional
# Conditions: Human betaherpesvirus 5, HFF
# How it was run: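 HFF in 96-well plates infected with HCMV Towne at MOI 0.5-1 PFU/cell. After adsorption, compound given in duplicate, serially diluted 1:3 from 100 to 0.14 µM. After 7 days at 37 °C, one freeze-thaw cycle, then progeny titred by 1:3 serial dilution on fresh HFF monolayers with plaque counts. IC90 taken from regression of percent inhibition against log concentration.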
row,Compound,IC90
1,CC(=O)OC1C(CF)OC(n2c(Cl)nc3cc(Cl)c(Cl)cc32)C1OC(C)=O (centres undefined),0.19 µM

# Tested on: HFF
# Test: Visual cytotoxicity was scored on Human foreskin fibroblasts (HFF cells) at the time of plaque enumeration.
# Type: functional, cell-based
# Conditions: not given
# How it was run: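 Stationary HFF cells from the plaque assays, not affected by virus, inspected microscopically for cytotoxicity at the time of plaque counting.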
row,Compound,IC50
1,CC(=O)OC1C(CI)OC(n2c(Cl)nc3cc(Cl)c(Cl)cc32)C1OC(C)=O (centres undefined),32 µM
2,CC1(C)OC2C(CN=[N+]=[N-])OC(n3c(Cl)nc4cc(Cl)c(Cl)cc43)C2O1 (centres undefined),32 µM
3,CC(=O)OC1C(CN=[N+]=[N-])OC(n2c(Cl)nc3cc(Cl)c(Cl)cc32)C1OC(C)=O (centres undefined),32 µM
4,CCOC[C@H]1O[C@@H](n2c(Cl)nc3cc(Cl)c(Cl)cc32)[C@H](OC(C)=O)[C@@H]1OC(C)=O,33 µM
5,CCCCOC[C@H]1O[C@@H](n2c(Cl)nc3cc(Cl)c(Cl)cc32)[C@H](OC(C)=O)[C@@H]1OC(C)=O,66 µM
6,COC[C@H]1O[C@@H](n2c(Cl)nc3cc(Cl)c(Cl)cc32)[C@H](OC(C)=O)[C@@H]1OC(C)=O,26 µM
7,CC(=O)OC1C(CF)OC(n2c(Cl)nc3cc(Cl)c(Cl)cc32)C1OC(C)=O (centres undefined),32 µM
8,CC1(C)OC2C(CCl)OC(n3c(Cl)nc4cc(Cl)c(Cl)cc43)C2O1 (centres undefined),32 µM
9,CC(=O)OC1C(CBr)OC(n2c(Cl)nc3cc(Cl)c(Cl)cc32)C1OC(C)=O (centres undefined),32 µM
10,CSCC1OC(n2c(Cl)nc3cc(Cl)c(Cl)cc32)C(OC(C)=O)C1OC(C)=O (centres undefined),32 µM
11,O[C@@H]1[C@@H](CI)OC(n2c(Cl)nc3cc(Cl)c(Cl)cc32)[C@@H]1O (some centres undefined),32 µM

# Tested on: Human alphaherpesvirus 1
# Test: In vitro antiviral activity against HSV-1 virus in BSC-1 (monkey kidney) cells.
# Type: functional, organism-based
# Conditions: Human alphaherpesvirus 1, BSC-1
# How it was run: (§2)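 BSC-1 cells, 10 000/well in MEM(E) with 10% calf serum, incubated overnight at 37 °C. Drug added in quadruplicate together with HSV-1 KOS at 100 PFU/well and incubated 3 days. Read-out by ELISA with HRP-conjugated rabbit anti-HSV-1 and TMB substrate, absorbance at 450 and 570 nm. Percent absorbance reduction against virus-only wells regressed on log concentration for IC50.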
row,Compound,IC50
1,CC(=O)OC1C(CI)OC(n2c(Cl)nc3cc(Cl)c(Cl)cc32)C1OC(C)=O (centres undefined),> 100 µM
2,CC(=O)OC1C(CN=[N+]=[N-])OC(n2c(Cl)nc3cc(Cl)c(Cl)cc32)C1OC(C)=O (centres undefined),> 100 µM
3,CCOC[C@H]1O[C@@H](n2c(Cl)nc3cc(Cl)c(Cl)cc32)[C@H](OC(C)=O)[C@@H]1OC(C)=O,> 100 µM
4,CCCCOC[C@H]1O[C@@H](n2c(Cl)nc3cc(Cl)c(Cl)cc32)[C@H](OC(C)=O)[C@@H]1OC(C)=O,> 100 µM
5,CC(=O)OC1C(CF)OC(n2c(Cl)nc3cc(Cl)c(Cl)cc32)C1OC(C)=O (centres undefined),> 100 µM
6,CC1(C)OC2C(CCl)OC(n3c(Cl)nc4cc(Cl)c(Cl)cc43)C2O1 (centres undefined),> 100 µM
7,CC(=O)OC1C(CBr)OC(n2c(Cl)nc3cc(Cl)c(Cl)cc32)C1OC(C)=O (centres undefined),> 100 µM
8,CSCC1OC(n2c(Cl)nc3cc(Cl)c(Cl)cc32)C(OC(C)=O)C1OC(C)=O (centres undefined),> 100 µM
9,O[C@@H]1[C@@H](CI)OC(n2c(Cl)nc3cc(Cl)c(Cl)cc32)[C@@H]1O (some centres undefined),> 100 µM

# Tested on: Human alphaherpesvirus 1
# Test: Antiviral activity was determined against Herpes simplex virus-1 by ELISA test (IC50 not reached at the noted concentration tested)
# Type: functional, organism-based
# Conditions: not given
# How it was run: as §2
row,Compound,IC50
1,COC[C@H]1O[C@@H](n2c(Cl)nc3cc(Cl)c(Cl)cc32)[C@H](OC(C)=O)[C@@H]1OC(C)=O,> 100 µM

# Tested on: KB
# Test: In vitro inhibition of KB (human carcinoma) cell growth.
# Type: functional, cell-based
# Conditions: not given
# How it was run: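 KB cells, 3000–5000/well, incubated overnight at 37 °C. Compound added in quadruplicate at six to eight concentrations for 48 h (about two population doublings). Cells fixed in 95% ethanol, stained with 0.1% crystal violet, dye eluted with acidified ethanol and read at 570 nm. IC50 from regression against log concentration.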
row,Compound,IC50
1,CC(=O)OC1C(CI)OC(n2c(Cl)nc3cc(Cl)c(Cl)cc32)C1OC(C)=O (centres undefined),60 µM
2,CC(=O)OC1C(CN=[N+]=[N-])OC(n2c(Cl)nc3cc(Cl)c(Cl)cc32)C1OC(C)=O (centres undefined),70 µM
3,CCOC[C@H]1O[C@@H](n2c(Cl)nc3cc(Cl)c(Cl)cc32)[C@H](OC(C)=O)[C@@H]1OC(C)=O,60 µM
4,CCCCOC[C@H]1O[C@@H](n2c(Cl)nc3cc(Cl)c(Cl)cc32)[C@H](OC(C)=O)[C@@H]1OC(C)=O,> 100 µM
5,COC[C@H]1O[C@@H](n2c(Cl)nc3cc(Cl)c(Cl)cc32)[C@H](OC(C)=O)[C@@H]1OC(C)=O,80 µM
6,CC(=O)OC1C(CF)OC(n2c(Cl)nc3cc(Cl)c(Cl)cc32)C1OC(C)=O (centres undefined),100 µM
7,CC1(C)OC2C(CCl)OC(n3c(Cl)nc4cc(Cl)c(Cl)cc43)C2O1 (centres undefined),100 µM
8,CC(=O)OC1C(CBr)OC(n2c(Cl)nc3cc(Cl)c(Cl)cc32)C1OC(C)=O (centres undefined),60 µM

# Tested on: L1210
# Test: Effect of initial screen concentration of 100 uM on the growth of L1210 Murine Leukemia cells
# Type: functional, Mus musculus
# Conditions: not given
# How it was run: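 L1210 mouse leukemia cells in RPMI 1640 with 10% heat-inactivated horse serum, 2000 cells/well. Compound added the next day and incubated 3 days. Growth read by MTS tetrazolium reduction optical density as percent of control. Screen at 100 µM, or the solubility limit; value is the mean of two or three experiments.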
row,Compound,Control
1,CC(=O)OC1C(CBr)OC(n2c(Cl)nc3cc(Cl)c(Cl)cc32)C1OC(C)=O (centres undefined),94%

# Tested on: L1210
# Test: concentration required to decrease the cell density in the treated cultures to one-half of the control was measured on L1210 murine Leukemia cells (in vitro) (The highest concentration tested)
# Type: functional, cell-based
# Conditions: Mus musculus
# How it was run: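 L1210 cells, 2000/well, given compound the day after plating and incubated 3 days; cell density read by MTS reduction. Concentration–response in two independent experiments. IC50 is the concentration that halves cell density relative to control, averaged over the two experiments.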
row,Compound,IC50
1,CCOC[C@H]1O[C@@H](n2c(Cl)nc3cc(Cl)c(Cl)cc32)[C@H](OC(C)=O)[C@@H]1OC(C)=O,> 10 µM

# Tested on: L1210
# Test: concentration required to decrease the cell density in the treated cultures to one-half of the control was measured on L1210 murine Leukemia cells (in vitro); c=No significant growth inhibition observed atthe initial screen concentration
# Type: functional, cell-based, Mus musculus
# Conditions: not given
row,Compound,IC50
1,CC(=O)OC1C(CN=[N+]=[N-])OC(n2c(Cl)nc3cc(Cl)c(Cl)cc32)C1OC(C)=O (centres undefined),No significant growth
2,CCCCOC[C@H]1O[C@@H](n2c(Cl)nc3cc(Cl)c(Cl)cc32)[C@H](OC(C)=O)[C@@H]1OC(C)=O,No significant growth
3,COC[C@H]1O[C@@H](n2c(Cl)nc3cc(Cl)c(Cl)cc32)[C@H](OC(C)=O)[C@@H]1OC(C)=O,No significant growth
4,CC(=O)OC1C(CF)OC(n2c(Cl)nc3cc(Cl)c(Cl)cc32)C1OC(C)=O (centres undefined),No significant growth
5,CC(=O)OC1C(CBr)OC(n2c(Cl)nc3cc(Cl)c(Cl)cc32)C1OC(C)=O (centres undefined),No significant growth

# Tested on: L1210
# Test: Effect of initial screen concentration of 1 uM on the growth of L1210 Murine Leukemia cells
# Conditions: not given
row,Compound,Control
1,COC[C@H]1O[C@@H](n2c(Cl)nc3cc(Cl)c(Cl)cc32)[C@H](OC(C)=O)[C@@H]1OC(C)=O,95%

# Tested on: L1210
# Test: Effect of initial screen concentration of 10 uM on the growth of L1210 Murine Leukemia cells
# Conditions: not given
row,Compound,Control
1,CC(=O)OC1C(CN=[N+]=[N-])OC(n2c(Cl)nc3cc(Cl)c(Cl)cc32)C1OC(C)=O (centres undefined),110%
2,CCOC[C@H]1O[C@@H](n2c(Cl)nc3cc(Cl)c(Cl)cc32)[C@H](OC(C)=O)[C@@H]1OC(C)=O,83%
3,CCCCOC[C@H]1O[C@@H](n2c(Cl)nc3cc(Cl)c(Cl)cc32)[C@H](OC(C)=O)[C@@H]1OC(C)=O,92%
4,CC(=O)OC1C(CF)OC(n2c(Cl)nc3cc(Cl)c(Cl)cc32)C1OC(C)=O (centres undefined),122%
